Measured values from ChEMBL document CHEMBL4342471, “Discovery of Thieno[2,3-d]pyrimidine-Based Hydroxamic Acid Derivatives as Bromodomain-Containing Protein 4/Histone Deacetylase Dual Inhibitors Induce Autophagic Cell Death in Colorectal Carcinoma Cells” (J Med Chem, 2020).
Activity calls are given as the source filed them. The calls are words filed in the database; no cut-off is given here.

Experiments:
HCT-116 [1] = assay: Antiproliferative activity against human HCT116 cells assessed as reduction in cell viability measured after 24 to 48 hrs by MTT assay; assay type: functional, cell-based
HCT-116 [2] = assay: Induction of apoptosis in human HCT116 cells assessed as early apoptotic cells at 0.5 uM by Annexin-V FITC/propidium iodide staining-based flow cytometry (reference value: 2.8 %); assay type: functional
HCT-116 [3] = assay: Induction of apoptosis in human HCT116 cells assessed as viable cells at 0.2 uM by Annexin-V FITC/propidium iodide staining-based flow cytometry (reference value: 93.4 %); assay type: functional; conditions: read-out: Activity
NCM460 = assay: Cytotoxicity against human NCM460 cells; assay type: cell-based
In short: (§1)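 Antiproliferative IC50 values were measured by MTT assay across a panel of colorectal carcinoma cell lines and normal colorectal epithelial cells.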

[4] = molecular target: Bromodomain testis-specific protein (Homo sapiens, UniProt Q58F21); assay: Inhibition of human recombinant His-tagged BRDT BD1 domain expressed in Escherichia coli BL21(DE3)-R3-pRARE2 cells by AlphaScreen assay
[5] = molecular target: T1, Bromodomain-containing protein 4 (Homo sapiens, UniProt O60885); assay: Inhibition of human recombinant His-tagged BRD4 BD2 domain using H-SGRGK(Ac)GGK(Ac)GLGK-(Ac)GGAK(Ac)RHRK(Biotin)-OH as substrate preincubated with enzyme for 30 mins followed by substrate addition measured after 30 mins by AlphaScreen assay
[6] = molecular target: T1, Bromodomain-containing protein 4; assay: Inhibition of human recombinant His-tagged BRD4 BD1 domain using H-SGRGK(Ac)GGK(Ac)GLGK-(Ac)GGAK(Ac)RHRK(Biotin)-OH as substrate preincubated with enzyme for 30 mins followed by substrate addition measured after 30 mins by AlphaScreen assay
[7] = molecular target: Bromodomain-containing protein 3 (Homo sapiens, UniProt Q15059); assay: Inhibition of human recombinant His-tagged BRD3 BD1 domain expressed in Escherichia coli BL21(DE3)-R3-pRARE2 cells by AlphaScreen assay
HCT-116 [8] = assay: Induction of cell cycle arrest in human HCT116 cells assessed as cell accumulation at sub-G1 phase at 0.2 to 0.5 uM by flow cytometry; assay type: functional, cell-based
In short: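 HCT-116 cells treated at 0.2 or 0.5 μM were analysed for cell cycle by flow cytometry, with the sub-G1 population scored.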

HCT-116 [9] = assay: Induction of apoptotic cell death in human HCT116 cells by Annexin-V FITC/propidium iodide staining-based flow cytometry; assay type: functional
Homo sapiens [10] = organism: Homo sapiens; assay: Inhibition of BRD4/HDAC in human HCT116 cells assessed as increase in caspase 9 cleavage at 0.2 to 0.5 uM measured after 24 hrs by Western blot analysis; assay type: cell-based
[11] = molecular target: T1, Bromodomain-containing protein 4; assay: Inhibition of BRD4 in human HCT116 cells transfected with GFP-LC3 assessed as induction of autophagy by measuring increase in LC3 puncta at 0.5 uM measured after 24 hrs by confocal fluorescence microscopy; assay type: cell-based
In short: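 HCT-116 cells transfected with GFP-LC3 plasmid, then incubated 24 h with 0.5 µM test agent; LC3 puncta (autophagosomes) imaged by confocal fluorescence microscopy.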

LoVo = assay: Cytotoxicity against human LoVo cells assessed as reduction in cell viability; assay type: functional, cell-based; in short: as §1
HCT-116 [12] = assay: Antitumor activity against human HCT116 cells xenografted in BALB/cAnNCrl mouse assessed as average tumor growth inhibition at 15 to 30 mg/kg, po administered on day 1 to day 19 relative to control; assay type: functional
In short: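 HCT-116 xenografts in mice were given the test agent orally at 15 or 30 mg/kg, with a saline control group, over 19 days. Tumor volume was followed during treatment and tumors were weighed at the end. Body weight was monitored. Inhibition is expressed as treatment-to-control (T/C) ratio.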

Mus musculus = assay: In vivo inhibition of HDAC in BALB/cAnNCrl mouse xenografted with human HCT116 cells assessed as increase in acetylated histone H3 level in tumor tissue at 15 to 30 mg/kg, po administered on day 1 to day 19 measured on day 19 by immunohistochemical analysis; assay type: functional, organism-based
In short: (§2)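 HCT-116 xenograft mice were dosed orally at 15 or 30 mg/kg, or 30 mg/kg for reference agents, for 19 days, with vehicle or saline controls. Tumor sections were stained for Ki-67, c-Myc, Ac-H3, BRD4, LC3-II, LIFR and p-STAT3 by immunohistochemistry, and TUNEL staining was used as the apoptosis marker.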

HCT-116 [13] = assay: Antitumor activity against human HCT116 cells xenografted in BALB/cAnNCrl mouse assessed as increase in TUNEL positive apoptotic nuclei in tumor tissue at 15 to 30 mg/kg, po administered on day 1 to day 19 measured on day 19 by TUNEL assay; assay type: functional, organism-based; in short: as §2
[14] = Half life in Sprague-Dawley rat at 30 mg/kg, iv administered as bolus dose measured up to 1440 mins by UPLC-QTOF/MS analysis; assay type: ADME, organism-based; conditions: in vivo
Homo sapiens [15] = organism: Homo sapiens; assay: Inhibition of BRD4/HDAC in human HCT116 cells assessed as inhibition of IL6-JAK-STAT3 signaling pathway by measuring decrease in OSMR expression at 0.5 uM after 24 hrs by Western blot analysis; assay type: cell-based
In short: (§3)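 HCT-116 cells treated 24 h with 0.5 µM, 5.0 µM or 10 µM test agent depending on compound; OSMR, LIFR and downstream pathway proteins detected by western blot.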

Homo sapiens [16] = organism: Homo sapiens; assay: Inhibition of BRD4/HDAC in human HCT116 cells assessed as inhibition of IL6-JAK-STAT3 signaling pathway by measuring decrease in JAK1 expression at 0.5 uM after 24 hrs by Western blot analysis; assay type: cell-based; in short: as §3
HCT-116 [17] = assay: Decrease in BRD4 expression in human HCT116 cells at 0.2 to 0.5 uM incubated for 24 hrs by western blot analysis; assay type: functional, cell-based
[18] = molecular target: T1, Bromodomain-containing protein 4; assay: Inhibition of BRD4 in human HCT116 cells assessed as induction of autophagy by measuring p62 degradation at 0.5 uM measured after 24 hrs by Western blot analysis; assay type: cell-based

Chain of Bromodomain-containing protein 3 (Q15059 whole entry, the tested form may be a part): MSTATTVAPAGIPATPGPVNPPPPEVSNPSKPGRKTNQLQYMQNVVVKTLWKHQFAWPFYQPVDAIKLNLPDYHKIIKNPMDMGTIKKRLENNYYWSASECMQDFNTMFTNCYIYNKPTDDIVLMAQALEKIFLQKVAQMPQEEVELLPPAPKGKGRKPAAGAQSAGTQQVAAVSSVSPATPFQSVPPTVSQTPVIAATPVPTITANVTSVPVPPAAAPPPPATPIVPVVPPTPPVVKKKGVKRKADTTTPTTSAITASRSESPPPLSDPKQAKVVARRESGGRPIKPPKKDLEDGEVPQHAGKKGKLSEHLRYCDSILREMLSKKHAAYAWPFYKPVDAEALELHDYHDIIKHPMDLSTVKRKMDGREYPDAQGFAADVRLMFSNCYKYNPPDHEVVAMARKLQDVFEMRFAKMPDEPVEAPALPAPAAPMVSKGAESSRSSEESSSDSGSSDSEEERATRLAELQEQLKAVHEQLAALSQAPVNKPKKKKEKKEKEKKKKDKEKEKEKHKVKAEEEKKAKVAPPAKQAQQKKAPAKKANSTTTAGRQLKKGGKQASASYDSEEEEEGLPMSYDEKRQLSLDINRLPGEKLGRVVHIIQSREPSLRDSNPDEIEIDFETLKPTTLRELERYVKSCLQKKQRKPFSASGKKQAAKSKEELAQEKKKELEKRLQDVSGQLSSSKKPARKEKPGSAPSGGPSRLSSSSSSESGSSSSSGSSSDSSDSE

IC50 (HCT-116 [1]): 450 nM
IC50 [4]: > 20000 nM
IC50 [5]: 2050 nM
IC50 [6]: 1100 nM
IC50 [7]: > 20000 nM
inhibition [11]: Active
inhibition [18]: Active
Compound: Cc1cc(-c2nc3sc4c(c3c(=O)[nH]2)CCN(C)C4)cc(C)c1OCCCCCC(=O)NO
Activity (HCT-116 [2]): 9.54%
viability at 0.2 µM (HCT-116 [3]): 61.7%
Activity (NCM460): Non-Toxic
Activity (HCT-116 [8]): Active
Activity (HCT-116 [9]): Dose-dependent effect
inhibition (Homo sapiens [10]): Active
Activity (LoVo): Active
growth inhibition (GI) (HCT-116 [12]): 68.8%
inhibition (Mus musculus): Active
Activity (HCT-116 [13]): Active
half-life [14]: 2.48 h
inhibition (Homo sapiens [15]): Active
inhibition (Homo sapiens [16]): Active
inhibition (HCT-116 [17]): Active
